# Assay results gathered from unrelated publications.
# Protocols differ between the studies behind these lines.
# Target: Tyrosine-protein kinase Fer (FER, Homo sapiens, UniProt P16591)
Compound,test,conditions,measurement,value
COc1cc(Nc2ncc(F)c(Nc3ccc4c(n3)NC(=O)C(C)(C)O4)n2)cc(OC)c1OC,"binding, competition with immobilised ligand",10 µM,inhibition,78%
C#Cc1n[nH]c2c(-c3cn([C@@H](C)c4ccccc4)c(=O)[nH]c3=O)cc(F)cc12,"enzyme activity, inhibitor",0.1 µM,inhibition,1.5%
Nc1ncc(-c2nc(N3CCOCC3)nc(N3CCOCC3)n2)c(C(F)F)n1,"binding, competition with immobilised ligand",10 µM,remaining binding,67%
CCn1cnc2c(Nc3cccc(Cl)c3)nc(N[C@H]3CCCC[C@H]3N)nc21,"enzyme activity, inhibitor",0.5 µM,remaining activity,86.8%
COc1ncccc1-c1cnn2ccc(N3CCN(C(=O)OC(C)C)CC3)nc12,"binding, competition with immobilised ligand",1 µM,remaining binding,100%
Cn1cc(-c2cccc(N3CCc4c(sc5c4CC(C)(C)C5)C3=O)c2CO)cc(Nc2ccncn2)c1=O,"enzyme activity, inhibitor",1 µM,inhibition,9%
C#Cc1n[nH]c2c(-c3cn([C@@H](C)c4ccccn4)c(=O)[nH]c3=O)cc(F)cc12,"enzyme activity, inhibitor",0.1 µM,inhibition,3.7%
Cn1cc(-c2cc(F)cc(N3CCn4c(cc5c4CCCC5)C3=O)c2CO)cc(Nc2ccc(N3CCN(C4COC4)CC3)cn2)c1=O,"enzyme activity, inhibitor",0.1 µM,inhibition,10%
CC(C)(C)c1cc(C=C(C#N)C#N)cc(Br)c1O,"enzyme activity, inhibitor",0.5 µM,remaining activity,100%
Cn1cncc1[C@@](O)(COc1ccc(C#N)cc1-c1ccc(OC(F)(F)F)cc1)c1ccc(C#N)cc1,"cell-free assay, competition with immobilised ligand",1 µM,remaining binding,100%
Cc1nn(C)cc1-c1nc2c(N3CCN(Cc4ccc(Cl)cc4)CC3)c(Cl)cnc2[nH]1,"binding, competition with immobilised ligand",1 µM,remaining binding,100%
